This note sets out measurements from ChEMBL document CHEMBL3393009 (J Med Chem, 2015).

The source made the active and inactive calls. The rule behind the calls is not given here.

Series [1] concerns Rattus norvegicus. Kind of series: fAUC in Wistar Han rat at 60 mg/kg, po bid for 14 days. Type of series: ADME, organism-based. Also on record: dose 60 mg/kg, route oral. As to conditions: in vivo, 336 h. In short, it runs like this: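 Wistar Han rats dosed orally twice daily in 10% propylene glycol/20% PEG400/methylcellulose vehicle. Unbound plasma exposure measured on days 1 and 11.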

Series [2] deals with Rattus norvegicus. Kind of series: Toxicity in Wistar Han rat assessed as changes in electrolytes levels at 6 to 60 mg/kg, po bid for 14 days. It is filed as organism-based. To be noted: in vivo, 336 h. Further details: dose 6-60 mg/kg, route oral. In short, it runs like this:
(§1)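 Wistar Han rats (200–300 g, 8–11 weeks) dosed by oral gavage twice daily for 14 days. Vehicle: 10% propylene glycol/20% PEG400/70% methylcellulose solution. RBC parameters, electrolytes, food consumption, body weight, clinical chemistry and urinary biomarkers recorded.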

The test system of series [3] is Mus musculus. Kind of series: Effect on total LRRK2 protein level in BAC-transgenic C57BL/6J mouse brain at 3 to 100 mg/kg, sc measured after 90 mins post dose. Type of series: ADME, organism-based. As to conditions: in vivo, 1.5 h. Further details: dose 3-100 mg/kg, route subcutaneous.
Series [4] concerns Mus musculus. Description: Potency index, ratio of IC50 for LRRK2 […] mutant […] phosphorylation in BAC-transgenic mouse at 3 to 100 mg/kg, sc to IC50 for wild type LRRK2 […] phosphorylation in BAC-transgenic C57BL/6J mouse brain at 3 to 100 mg/kg, sc. Type of series: functional. In short, it runs like this:
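Four-month-old C57BL/6J mice and seven-month-old LRRK2 BAC-transgenic G2019S mice received single subcutaneous doses. Vehicle was 10% NMP in 20% SBECD. Brain was collected 90 min after dosing and snap frozen. LRRK2 pS935 phosphorylation was measured in brain lysate. An unbound-drug IC50 was estimated from the dose–response in each strain.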

The subject of series [5] is Mus musculus. Kind of series: Effect on total LRRK2 protein level in BAC-transgenic C57BL/6J mouse kidney at 3 to 100 mg/kg, sc measured after 90 mins post dose. Also on record: dose 3-100 mg/kg, route subcutaneous. To be noted: in vivo, 1.5 h. It is filed as ADME, organism-based.
Series [6] relates to Rattus norvegicus. Kind of series: Toxicity in Wistar Han rat assessed as changes in lung parameters at 6 to 60 mg/kg, po bid for 14 days by H and E staining method. Type of series: organism-based. Also on record: dose 6-60 mg/kg, route oral. To be noted: in vivo, 336 h.
The target of series [7] is Leucine-rich repeat serine/threonine-protein kinase 2 (Homo sapiens, UniProt Q5S007). Description: Inhibition of LRRK2 in human PBMCs by ActivX KiNativ method.
Series [8] can be described thus: Clearance in rat liver microsomes. It is filed as ADME. To be noted: read-out: CLH.
The test system of series [9] is Rattus norvegicus. Description: Toxicity in Wistar Han rat assessed as changes in urinary biomarkers at 6 to 60 mg/kg, po bid for 14 days. To be noted: in vivo, 336 h. It is filed as organism-based, Urine. Further details: dose 6-60 mg/kg, route oral. In short, it runs like this:
as §1

Series [10] has as its system Rattus norvegicus. Kind of series: Inhibition of LRRK2 […] phosphorylation in Wistar Han rat brain at 6 to 60 mg/kg, po bid for 14 days. It is filed as functional. To be noted: dose mg/kg 6-60.
In series [11] the target is T1, Serine/threonine-protein kinase 3 (Homo sapiens, UniProt Q13188).
T1 sequence (Q13188 whole entry): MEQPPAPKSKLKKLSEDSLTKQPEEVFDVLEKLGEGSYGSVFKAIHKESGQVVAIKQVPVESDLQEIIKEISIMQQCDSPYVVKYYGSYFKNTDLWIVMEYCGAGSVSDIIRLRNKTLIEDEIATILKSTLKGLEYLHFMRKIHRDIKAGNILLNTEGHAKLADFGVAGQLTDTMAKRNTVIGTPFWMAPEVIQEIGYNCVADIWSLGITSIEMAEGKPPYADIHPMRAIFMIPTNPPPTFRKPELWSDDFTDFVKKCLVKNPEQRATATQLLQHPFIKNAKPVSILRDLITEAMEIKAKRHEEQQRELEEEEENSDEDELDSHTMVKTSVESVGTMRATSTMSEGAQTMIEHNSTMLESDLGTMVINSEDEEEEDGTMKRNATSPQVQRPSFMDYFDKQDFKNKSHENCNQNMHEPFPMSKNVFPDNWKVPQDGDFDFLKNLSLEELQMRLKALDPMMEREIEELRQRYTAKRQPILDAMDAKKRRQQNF
Description: Inhibition of human recombinant MST2 using Ser/Thr peptide 7 substrate after 45 mins by Z-Lyte assay.

For series [12], the system named is Rattus norvegicus. Description: Drug coverage index, ratio fAUC in Wistar Han rat at 20 mg/kg, po bid for 14 days to IC50 for LRRK2 […] phosphorylation in Wistar Han rat brain at 6 to 60 mg/kg, po bid for 14 days. It is filed as ADME, organism-based. To be noted: in vivo, 336 h. The method in brief: (§2)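 Wistar Han rats (200–300 g, 8–11 weeks old) were dosed by oral gavage twice daily for 14 days. Vehicle was 10% propylene glycol/20% PEG400/70% 9.5% methocellulose.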

Series [13] is described as follows: Tmax in non-human primate at 5 mg/kg, po. Type of series: ADME, organism-based. Also on record: dose 5 mg/kg, route oral. As to conditions: monkey, in vivo.
Series [14] deals with Tyrosine-protein kinase JAK1 (Homo sapiens, UniProt P23458). Description: Inhibition of JAK1 (JH2 domain-pseudokinase) (unknown origin) at 1 uM.
Series [15] concerns Rattus norvegicus. Description: Drug coverage index, ratio fAUC in Wistar Han rat at 60 mg/kg, po bid for 14 days to IC50 for LRRK2 […] phosphorylation in Wistar Han rat brain at 6 to 60 mg/kg, po bid for 14 days. Type of series: ADME, organism-based. As to conditions: in vivo, 336 h. In short, it runs like this: as §2

Tyrosine-protein kinase JAK1, sequence (P23458 whole entry, the tested form may be a part): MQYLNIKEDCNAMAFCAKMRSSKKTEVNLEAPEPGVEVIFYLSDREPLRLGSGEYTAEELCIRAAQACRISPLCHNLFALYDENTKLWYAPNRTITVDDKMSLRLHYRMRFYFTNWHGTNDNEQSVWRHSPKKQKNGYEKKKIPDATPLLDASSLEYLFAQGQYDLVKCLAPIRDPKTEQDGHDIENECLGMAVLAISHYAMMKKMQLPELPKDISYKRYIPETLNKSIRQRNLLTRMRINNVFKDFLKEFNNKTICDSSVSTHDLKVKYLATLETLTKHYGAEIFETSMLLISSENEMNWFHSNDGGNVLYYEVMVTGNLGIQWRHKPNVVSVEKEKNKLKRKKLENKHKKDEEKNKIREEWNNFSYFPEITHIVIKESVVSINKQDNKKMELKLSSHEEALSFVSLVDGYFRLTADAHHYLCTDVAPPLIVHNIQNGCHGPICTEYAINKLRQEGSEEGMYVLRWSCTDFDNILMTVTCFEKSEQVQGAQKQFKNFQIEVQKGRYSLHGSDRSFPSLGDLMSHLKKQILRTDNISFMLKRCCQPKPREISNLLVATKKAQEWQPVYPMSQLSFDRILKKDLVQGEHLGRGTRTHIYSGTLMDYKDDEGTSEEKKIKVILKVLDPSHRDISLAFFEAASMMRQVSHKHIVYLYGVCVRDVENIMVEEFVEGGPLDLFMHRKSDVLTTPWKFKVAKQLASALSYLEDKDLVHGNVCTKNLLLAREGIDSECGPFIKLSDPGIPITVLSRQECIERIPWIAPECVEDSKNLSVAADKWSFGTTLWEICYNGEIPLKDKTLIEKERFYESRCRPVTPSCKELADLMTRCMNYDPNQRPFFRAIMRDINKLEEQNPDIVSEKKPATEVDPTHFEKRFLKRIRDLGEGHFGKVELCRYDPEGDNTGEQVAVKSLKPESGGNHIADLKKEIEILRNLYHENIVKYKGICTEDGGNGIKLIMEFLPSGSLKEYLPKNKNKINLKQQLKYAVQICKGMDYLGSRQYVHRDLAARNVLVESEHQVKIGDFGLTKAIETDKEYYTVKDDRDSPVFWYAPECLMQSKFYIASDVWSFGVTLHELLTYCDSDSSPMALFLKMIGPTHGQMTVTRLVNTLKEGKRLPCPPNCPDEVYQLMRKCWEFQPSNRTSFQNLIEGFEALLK
Leucine-rich repeat serine/threonine-protein kinase 2, sequence (Q5S007 whole entry): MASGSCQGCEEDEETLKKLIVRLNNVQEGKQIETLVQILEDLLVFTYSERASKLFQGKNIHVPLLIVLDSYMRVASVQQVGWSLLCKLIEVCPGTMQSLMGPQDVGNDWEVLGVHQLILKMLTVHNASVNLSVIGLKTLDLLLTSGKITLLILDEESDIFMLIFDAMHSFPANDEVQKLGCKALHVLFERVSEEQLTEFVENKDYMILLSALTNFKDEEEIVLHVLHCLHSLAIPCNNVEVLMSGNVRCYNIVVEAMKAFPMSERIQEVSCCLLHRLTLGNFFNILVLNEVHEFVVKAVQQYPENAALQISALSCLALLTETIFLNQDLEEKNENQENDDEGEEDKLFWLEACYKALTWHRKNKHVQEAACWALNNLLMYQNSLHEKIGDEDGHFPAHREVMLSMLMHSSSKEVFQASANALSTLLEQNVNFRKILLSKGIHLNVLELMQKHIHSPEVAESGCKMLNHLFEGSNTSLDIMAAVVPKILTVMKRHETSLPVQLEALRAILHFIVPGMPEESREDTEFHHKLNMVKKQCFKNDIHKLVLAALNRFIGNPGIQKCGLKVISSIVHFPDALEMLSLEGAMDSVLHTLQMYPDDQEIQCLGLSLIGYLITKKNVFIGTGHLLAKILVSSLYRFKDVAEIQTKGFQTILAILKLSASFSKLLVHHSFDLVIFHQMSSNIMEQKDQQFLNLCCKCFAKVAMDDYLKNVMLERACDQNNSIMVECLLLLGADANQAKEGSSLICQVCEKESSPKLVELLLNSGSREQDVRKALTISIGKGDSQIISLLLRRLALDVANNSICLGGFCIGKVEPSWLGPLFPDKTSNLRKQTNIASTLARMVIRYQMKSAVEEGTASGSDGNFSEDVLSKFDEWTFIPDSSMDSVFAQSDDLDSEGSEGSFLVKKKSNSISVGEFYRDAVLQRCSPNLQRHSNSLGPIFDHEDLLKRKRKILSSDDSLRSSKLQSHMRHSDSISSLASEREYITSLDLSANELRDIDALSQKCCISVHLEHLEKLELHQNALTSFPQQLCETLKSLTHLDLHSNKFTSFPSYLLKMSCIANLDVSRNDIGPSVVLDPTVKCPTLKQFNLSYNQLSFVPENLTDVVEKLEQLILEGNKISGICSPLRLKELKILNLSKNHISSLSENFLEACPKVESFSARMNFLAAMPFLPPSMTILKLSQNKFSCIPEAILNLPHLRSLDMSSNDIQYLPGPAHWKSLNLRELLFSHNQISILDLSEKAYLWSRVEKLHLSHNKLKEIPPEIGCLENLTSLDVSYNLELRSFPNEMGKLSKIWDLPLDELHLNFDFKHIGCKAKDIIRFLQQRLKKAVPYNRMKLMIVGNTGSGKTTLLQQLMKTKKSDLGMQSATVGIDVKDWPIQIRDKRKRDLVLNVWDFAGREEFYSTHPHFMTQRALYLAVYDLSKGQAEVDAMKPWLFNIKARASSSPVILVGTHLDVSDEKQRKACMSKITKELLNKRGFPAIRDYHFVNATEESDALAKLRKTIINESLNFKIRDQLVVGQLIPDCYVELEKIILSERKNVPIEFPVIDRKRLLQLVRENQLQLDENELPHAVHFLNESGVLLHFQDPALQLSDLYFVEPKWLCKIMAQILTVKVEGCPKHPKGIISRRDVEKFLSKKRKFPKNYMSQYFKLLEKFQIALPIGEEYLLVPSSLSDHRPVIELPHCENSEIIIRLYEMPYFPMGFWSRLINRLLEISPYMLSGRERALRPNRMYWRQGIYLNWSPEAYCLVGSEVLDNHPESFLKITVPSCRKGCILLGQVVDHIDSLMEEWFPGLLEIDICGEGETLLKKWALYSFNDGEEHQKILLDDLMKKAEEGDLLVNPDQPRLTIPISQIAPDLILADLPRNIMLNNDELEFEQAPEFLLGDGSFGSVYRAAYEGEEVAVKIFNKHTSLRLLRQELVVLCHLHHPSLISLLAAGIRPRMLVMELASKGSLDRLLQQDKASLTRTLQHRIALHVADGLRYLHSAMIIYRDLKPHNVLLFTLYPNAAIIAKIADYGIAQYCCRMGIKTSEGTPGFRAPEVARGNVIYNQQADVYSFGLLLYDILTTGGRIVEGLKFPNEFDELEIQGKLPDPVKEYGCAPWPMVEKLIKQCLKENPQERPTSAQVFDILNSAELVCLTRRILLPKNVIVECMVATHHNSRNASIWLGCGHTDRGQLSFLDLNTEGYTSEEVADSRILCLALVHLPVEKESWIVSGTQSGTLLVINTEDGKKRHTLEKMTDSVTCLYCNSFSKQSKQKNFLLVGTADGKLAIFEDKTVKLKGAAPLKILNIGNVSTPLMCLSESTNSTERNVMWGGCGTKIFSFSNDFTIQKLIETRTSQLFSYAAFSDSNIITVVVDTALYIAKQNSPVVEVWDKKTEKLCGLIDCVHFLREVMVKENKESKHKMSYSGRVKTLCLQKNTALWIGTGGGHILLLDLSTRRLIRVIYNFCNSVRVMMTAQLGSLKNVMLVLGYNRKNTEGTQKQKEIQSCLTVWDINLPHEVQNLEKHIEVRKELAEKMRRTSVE

`N#Cc1cccc(-c2c[nH]c3ncnc(N4CCOCC4)c23)c1` yielded a fAUC in the series with Rattus norvegicus [1] of 11.17 µM·h. For the same molecule, the Activity result with Rattus norvegicus [2], in the series with Mus musculus [3], with Mus musculus [5], with Rattus norvegicus [6] and in the series on Rattus norvegicus [9] was “Non-toxic” each time. Further, in the series on Mus musculus [4], the “Ratio IC50” value is on record as 10. Further, the half-inhibitory concentration (IC50) in series [7] amounted to 15 nM; in [11], 22 nM. For the same molecule, in [8], the CLint scaled amounted to 131 mL/min/kg. Besides, the fIC50 in the series on Rattus norvegicus [10] is given as 15 nM. In addition, the Ratio in the series on Rattus norvegicus [12] is 12; in the series with Rattus norvegicus [15], 31. Moreover, in [13], the time of peak concentration (Tmax) came to 2 h. In addition, the inhibition entry in [14] was “inactive”.

The term IC50 denotes the midpoint of a concentration-inhibition curve. One may read the Tmax as the time at which the peak concentration occurs.
